A word on the IC50: it is the concentration that gives 50% inhibition. In general, solubility refers to the concentration that dissolves in the medium under given conditions. Read a low solubility as a poorly soluble substance.

From ChEMBL document CHEMBL4017546, “Small-Molecule Inhibitors of the CD40-CD40L Costimulatory Protein-Protein Interaction” (J Med Chem, 2017) come the findings set out here.

≈ marks a conversion by molar mass, not a printed value. Calls of active or inactive are those of the source. No cut-off for these calls is given here.

In series [1] the target is T1, CD40-CD40L (Homo sapiens, UniProt P25942+P29965). In words: Inhibition of interaction of CD40 (unknown origin) transfected in HEK Blue cells with recombinant human CD40L assessed as reduction in CD40L-induced NF-kappaB activation after 18 hrs by spectrophotometry based SEAP reporter gene assay. The format is cell-based.
In series [2] the target is MAC1-CD40L (Homo sapiens) (UniProt P05107+P11215+P29965). Put plainly: Inhibition of human Fc-conjugated Mac1/FLAG-tagged biotinylated CD40L protein-protein interaction incubated for 1 hr by ELISA-type assay. An outline of the steps: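 Fc-conjugated Mac-1 coated overnight at 4°C at 0.4 µg/mL; blocked with PBS/Tween/BSA. FLAG-tagged CD40L at 0.2 µg/mL added with graded compound in HEPES binding buffer (pH 7.2) for 1 h. Detection with anti-FLAG HRP/TMB at 450 nm. Data converted to percent inhibition and fitted to a log inhibitor curve.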

Series [3] concerns the target T1, CD40-CD40L. Put plainly: Inhibition of human Fc-conjugated CD40/FLAG-tagged biotinylated CD40L costimulatory protein-protein interaction incubated for 1 hr by ELISA-type assay. A general note: In an ELISA, binding on a coated surface is turned into a signal by an enzyme label.
Series [4] relates to THP-1. Put plainly: Cytotoxicity against human THP1 cells assessed as reduction in cell viability at 100 uM after 48 hrs by MTT assay. The format is cell-based. The settings on record: thp-1, 48 h. In short, it runs like this:
(§1)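 THP-1 cells grown in RPMI-1640 with 10% FBS, starved 24 h in FBS-free medium, then seeded at 50,000 cells/well with compounds diluted in the same medium. Incubated 48 h at 37°C, MTT added for a further half hour, formazan read at 490 nm. Data converted to percent inhibition; duplicate or triplicate wells, at least three independent experiments.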
A general note: Formazan colour is commonly taken as a measure of viable cells.

Series [5] addresses T1, CD40-CD40L. In words: Inhibition of interaction of CD40 in human B cells with recombinant human CD40L assessed as reduction in CD40L-induced cell proliferation after 48 hrs by BrdU incorporation-based ELISA. In short, it runs like this: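 CD19+ B cells from healthy-donor PBMC (magnetic bead selection, >90% CD19+) at 2 × 10^5 cells/mL in IMDM with 10% FBS, ITS and rhIL-4 at 0.2 µg/mL. Activated with rhCD154 (MegaCD40L) at 0.1 µg/mL plus graded compound for 48 h. BrdU then added for another 48 h; incorporation read by colorimetric ELISA.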
Background: Uptake of a labelled nucleoside into DNA is a usual measure of proliferation.
Target sequence in this assay (P25942 21-277 limits assumed): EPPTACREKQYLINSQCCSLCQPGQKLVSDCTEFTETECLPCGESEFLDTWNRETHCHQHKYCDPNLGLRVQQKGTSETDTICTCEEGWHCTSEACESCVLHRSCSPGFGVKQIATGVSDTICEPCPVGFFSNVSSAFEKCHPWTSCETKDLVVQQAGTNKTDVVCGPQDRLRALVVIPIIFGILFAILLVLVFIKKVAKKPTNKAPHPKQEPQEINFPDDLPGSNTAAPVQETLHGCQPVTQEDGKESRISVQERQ
Target sequence in this assay (P29965 113-261 partner limits assumed): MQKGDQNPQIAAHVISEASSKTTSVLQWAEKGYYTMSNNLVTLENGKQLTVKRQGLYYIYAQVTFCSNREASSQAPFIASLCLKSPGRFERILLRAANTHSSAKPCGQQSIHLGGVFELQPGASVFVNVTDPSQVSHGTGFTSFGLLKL

The target in series [6] is T1, CD40-CD40L. Put plainly: Inhibition of interaction of CD40 in promoter/enhancer region of aicda-fused Ds-Red reporter transfected human B cells with recombinant human CD40L assessed as reduction in CD40L/IL-4-induced B cell activation by measuring AID expression after 2 days by flow cytometric analysis. In short, it runs like this: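 Primary human B cells transduced by spinoculation (1.5 h, 2,500g, 32°C, polybrene 8 µg/mL) with aicda promoter/enhancer–DsRed lentivirus. Cells at 1.25 × 10^5/mL in IMDM with 10% FBS, stimulated with IL-4 and CD40L (each 0.2 µg/mL) plus graded compound for 2 days at 37°C. DsRed read by flow cytometry. Anti-CD40L mAb 33.3 nM and CpG 1 µg/mL as controls; n=3.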

Series [7] deals with T1, CD40-CD40L. In words: Inhibition of interaction of CD40 in human THP-1 cells with recombinant human CD40L assessed as reduction in CD40L-induced […] upregulation after 48 hrs by DAPI-staining based flow cytometric analysis. The format is cell-based. In short, it runs like this: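 THP-1 cells serum-starved 24 h, then stimulated with rhCD154 (MegaCD40L) at 0.5 µg/mL plus graded compound in FBS-free RPMI for 48 h at 37°C, 5% CO2. Stained for HLA-DR, then DAPI just before flow cytometry. Marker quantified in live (DAPI-negative) cells.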
Target sequence in this assay (P25942 21-277 limits assumed): as the sequence (P25942 21-277 limits assumed) above
Target sequence in this assay (P29965 113-261 partner limits assumed): as the sequence (P29965 113-261 partner limits assumed) above

A short description of series [8]: Elimination half life in C57BL6 mouse at 60 mg/kg, sc administered as single dose measured up to 24 hrs by HPLC analysis. To be noted: in vivo, read-out: beta t1/2 (converted). The format is ADME, organism-based. In short, it runs like this:
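Single s.c. dose of 1.6 mg/mouse (~60 mg/kg) in 250 µL 20% w/v HPβCD to male C57BL/6 mice, 10 weeks old (n = 4). Tail blood (50 µL) drawn at 0, 0.5, 1, 2, 4, 6 and 24 h. Plasma quantified by C18 HPLC (60:40 water:acetonitrile with 2.0 mM ammonium acetate, 254 nm), calibration linear over 1 to 500 µg/mL.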

Series [9] deals with Mus musculus. Put plainly: In vivo inhibition of alloantigen-induced T cell response in sc dosed BALB/c mouse injected with DBA-2 mouse splenocytes assessed as reduction in splenocyte-mediated increase in draining popliteal lymph node cells administered as bid from 1 day before alloantigen challenge to 3 days post alloantigen challenge. The format is functional, organism-based. An outline of the steps:
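Female BALB/c recipients (10–12 weeks) got a footpad injection of 1 × 10^7 splenocytes from male DBA-2 donors. Compound given s.c. at 20–60 mg/kg b.i.d. from day -1 to 3 in 20% HPβCD; MR-1 anti-CD40L (20 mg/kg, days -1 and 0) as positive control. Draining popliteal nodes taken 3 days after challenge and cells counted; n = 3–4 per group, mean ± SD.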

Series [10] in a line: Solubility of the compound in water. To be noted: buffer. It counts as physicochemical. In short, it runs like this:
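Saturated solution in distilled water, concentration measured by C18 HPLC (60:40 water:acetonitrile, 2.0 mM ammonium acetate, UV 254 nm). Calibration standards were made from known amounts dissolved in 20% w/v aqueous HPβCD. Compounds were tested as triethylamine salts unless stated otherwise.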

Series [11] can be described thus: Inhibition of human Fc-conjugated TNF-R/FLAG-tagged biotinylated TNFalpha protein-protein interaction incubated for 1 hr by ELISA-type assay.
For series [12], the system named is Mus musculus. Put plainly: Toxicity in C57BL6 mouse implanted with BALB/c mouse skin graft at 30 mg/kg, sc administered daily for 2 weeks. To be noted: in vivo, 336 h. The format is organism-based. In short, it runs like this:
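C57BL/6 recipients carried full-thickness BALB/c ear skin grafts on the dorsal thorax. They received CTLA4-Ig 250 μg on days 0, 2, 4 and 6, plus compound at 30 mg/kg s.c. daily in 20% w/v HPβCD over two weeks, and were watched for signs of toxicity. 5–8 mice per group.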

For series [13], the system named is Salmonella typhimurium. In words: Mutagenicity in Salmonella typhimurium TA100 up to 500 uM measured daily up to day 6 by Ames test. To be noted: salmonella enterica subsp. enterica serovar typhimurium. The format is toxicity. In short, it runs like this: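 Muta-Chromplate Ames format with S. typhimurium TA-100, reconstituted and grown overnight (16–18 h) at 37°C, then added to reaction mixture with compound at 0.1 to 500 μM (DMSO ≤2.5% final). Plated one plate per condition, incubated at 37°C, positive wells counted daily. Controls were background, NaN3 positive and sterility plates; significance from the manufacturer's tables.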

Series [14] is filed under the species Homo sapiens. Put plainly: Selectivity ratio of IC50 for human Fc-conjugated TNF-R/FLAG-tagged biotinylated TNFalpha protein-protein interaction to IC50 for human Fc-conjugated CD40/FLAG-tagged biotinylated CD40L costimulatory protein-protein interaction. An outline of the steps: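 Cell-free plate binding: TNF-R-Fc and CD40-Fc each coated at 0.3 µg/mL. FLAG-tagged TNF-α or CD40L, each at 0.02 µg/mL, added with graded compound for 1 h in HEPES buffer, pH 7.2. Anti-FLAG HRP/TMB detection at 450 nm. IC50s come from log inhibitor fits.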

Series [15] addresses T1, CD40-CD40L. Put plainly: Ratio of IC50 for human Fc-conjugated CD40/FLAG-tagged biotinylated CD40L costimulatory protein-protein interaction in presence of Triton-X 100 to IC50 for human Fc-conjugated CD40/FLAG-tagged biotinylated CD40L costimulatory protein-protein interaction in absence of Triton-X 100. It counts as protein assay. An outline of the steps: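 CD40-Fc (0.3 µg/mL) coated, FLAG-CD40L (0.02 µg/mL) binding, 1 h, anti-FLAG HRP/TMB read at 450 nm. Run with and without the non-ionic detergent Triton X-100 at 0.01% to test for colloidal aggregation. IC50 taken from log inhibitor vs. response fits in each condition.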
Target sequence in this assay (P25942 21-277 limits assumed): as the sequence (P25942 21-277 limits assumed) above
Target sequence in this assay (P29965 113-261 partner limits assumed): as the sequence (P29965 113-261 partner limits assumed) above

The test system of series [16] is THP-1. In words: Cytotoxicity against human THP1 cells assessed as reduction in cell viability at 100 to 200 uM after 48 hrs by MTT assay. It counts as cell-based. The settings on record: thp-1, 48 h. An outline of the steps:
as §1

MAC1-CD40L (Homo sapiens), sequence (P05107 whole entry, looked up, other chains not shown): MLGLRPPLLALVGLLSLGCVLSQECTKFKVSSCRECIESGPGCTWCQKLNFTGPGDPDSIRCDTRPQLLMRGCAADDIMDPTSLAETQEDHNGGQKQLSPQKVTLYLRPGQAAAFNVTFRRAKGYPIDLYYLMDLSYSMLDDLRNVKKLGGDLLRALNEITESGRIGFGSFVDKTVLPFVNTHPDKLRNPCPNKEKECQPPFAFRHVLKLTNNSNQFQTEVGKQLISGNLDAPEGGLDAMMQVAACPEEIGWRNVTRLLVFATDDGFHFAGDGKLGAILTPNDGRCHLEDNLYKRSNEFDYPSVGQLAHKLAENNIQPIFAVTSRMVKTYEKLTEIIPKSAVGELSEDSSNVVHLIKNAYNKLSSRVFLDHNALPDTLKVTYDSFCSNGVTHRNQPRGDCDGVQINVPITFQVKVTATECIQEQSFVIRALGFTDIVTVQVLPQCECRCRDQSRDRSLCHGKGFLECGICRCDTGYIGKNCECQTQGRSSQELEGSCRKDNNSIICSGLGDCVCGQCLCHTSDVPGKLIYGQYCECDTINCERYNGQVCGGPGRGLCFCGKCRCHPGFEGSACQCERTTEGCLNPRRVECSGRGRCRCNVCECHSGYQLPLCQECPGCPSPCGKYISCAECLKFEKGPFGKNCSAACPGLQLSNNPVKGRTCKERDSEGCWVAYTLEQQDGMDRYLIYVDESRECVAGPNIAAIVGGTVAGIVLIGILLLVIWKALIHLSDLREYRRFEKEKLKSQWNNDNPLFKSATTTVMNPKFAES
MAC1-CD40L (Homo sapiens), sequence (P29965 whole entry, looked up, other chains not shown): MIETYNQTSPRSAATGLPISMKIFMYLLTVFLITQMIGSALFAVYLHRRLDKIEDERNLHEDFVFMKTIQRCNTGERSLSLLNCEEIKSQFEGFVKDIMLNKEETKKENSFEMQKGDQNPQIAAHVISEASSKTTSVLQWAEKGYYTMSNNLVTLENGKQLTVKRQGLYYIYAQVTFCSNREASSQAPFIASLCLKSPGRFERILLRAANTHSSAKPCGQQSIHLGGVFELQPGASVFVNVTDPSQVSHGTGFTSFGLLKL

Consider `O=C(Nc1ccc2c(O)c(/N=N/c3ccc(/N=N\c4ccc(S(=O)(=O)O)cc4)cc3S(=O)(=O)O)c(S(=O)(=O)O)cc2c1)Nc1ccc2c(O)c(/N=N/c3ccc(/N=N\c4ccc(S(=O)(=O)O)cc4)cc3S(=O)(=O)O)c(S(=O)(=O)O)cc2c1`, for which, in series [1], the IC50 amounted to 42.7 µM and the inhibition result was “Dose-dependent effect”. Further, the inhibition entry in series [2] is “Active”. This compound showed an IC50 in series [3] of 2.26 µM.

Take `CSCC[C@H](NC(=O)[C@@H](NC(=O)[C@H](Cc1ccc(O)cc1)NC(=O)[C@H](Cc1ccc(O)cc1)NC(=O)CNC(=O)[C@H](CCCCN)NC(=O)[C@H](CCCCN)NC(=O)[C@H](C)NC(=O)[C@H](Cc1c[nH]c2ccccc12)NC(=O)[C@H](CCC(N)=O)NC(=O)[C@H](CC(C)C)NC(=O)[C@@H](N)C(C)C)[C@@H](C)O)C(=O)N[C@@H](CCCCN)C(=O)N[C@@H](CO)C(=O)N[C@@H](CC(N)=O)C(=O)O`: the inhibition entry in series [3] is “inactive”.

Consider H-VLQWAEKGYYTMSNN-OH, for which the 50% inhibitory concentration (IC50) in series [3] was 154 µM.

Consider `COC(=O)c1ccc(C(=O)Nc2ccc(-c3ccc(C(=O)Nc4cccc5cccc(S(=O)(=O)O)c45)cc3)cc2)cc1`, for which the Activity entry in [4], in series [12] and in series [13] was “Non-Toxic” throughout. Besides, the inhibition entry in series [5], in [1], in series [6], in series [7] and in [3] was “Dose-dependent effect” each time. Also, the IC50 in series [1] worked out at 17.1 µM; in [6] it was 4.5 µM; in [11], 992 µM; in series [3] it was 0.17 µM. The half-life in [8] was 2 h. In addition, the inhibition entry in [2] and in [9] was “Active” in each case. For the same compound, the solubility in series [10] stood at 240 µM (≈ 139 µg/mL).

Take `O=C(Nc1ccc(-c2ccc(C(=O)Nc3ccc(S(=O)(=O)O)c4ccccc34)cc2)cc1)c1ccc([N+](=O)[O-])cc1`: the Ratio IC50 in series [14] was over 100. This compound came in with an IC50 in series [11] of 479 µM. Moreover, in series [3], the IC50 was 2.33 µM and the inhibition result is “Dose-dependent effect”.

In the case of `O=C1OC2(c3ccccc31)c1cc(I)c(O)c(I)c1Oc1c2cc(I)c(O)c1I`, the Ratio IC50 in series [15] worked out at 1.04.

With `O=C(Nc1ccc(-c2ccc(C(=O)Nc3cccc4cccc(S(=O)(=O)O)c34)cc2)cc1)c1ccc2[nH]nnc2c1`, the Ratio IC50 in series [14] was over 100. The compound also came in with an IC50 in series [11] of over 1000 µM. In series [3], half-maximal inhibition (IC50) was put at 0.99 µM and the inhibition entry is “Dose-dependent effect”.

Regarding `O=C(Nc1ccc(C(=O)Nc2cccc3cccc(S(=O)(=O)O)c23)cc1)c1ccc([N+](=O)[O-])cc1`, the inhibition entry in series [2] was “Active”. Further, the Ratio IC50 in series [14] is over 100. In series [11], this compound registered an IC50 of over 1000 µM.

For `O=C(Nc1ccc(-c2ccc(C(=O)Nc3cccc4cccc(S(=O)(=O)O)c34)cc2)cc1)c1ccc([N+](=O)[O-])cc1`, the Activity entry in series [4] and in [13] was “Non-Toxic” throughout. In addition, the inhibition entry in series [5], in series [1], in series [6], in [7] and in series [3] was “Dose-dependent effect” in each case. Besides, the IC50 in series [1] was 10.3 µM; in series [6], 13.2 µM; in series [11], over 1000 µM; in series [3], 0.31 µM. In addition, in series [2], the inhibition result is “Active”. Besides, the solubility in series [10] came out at 7 µM (≈ 3.97 µg/mL).

On to `Nc1ccc(C(=O)Nc2ccc(-c3ccc(C(=O)Nc4cccc5cccc(S(=O)(=O)O)c45)cc3)cc2)cc1`, for which the Activity result in series [16] is recorded as “Toxic”. The inhibition result in series [2] was “Active”. In series [14], the Ratio IC50 was over 100. In addition, the figures for the IC50 in series [11] and in series [3] were 887 µM and 301 µM, respectively.

On to `O=C(Nc1ccc(-c2ccc(C(=O)Nc3ccc(C(=O)O)c4ccccc34)cc2)cc1)c1ccc([N+](=O)[O-])cc1`, for which the inhibition result in [5], in [1], in series [6], in series [7] and in series [3] was “Dose-dependent effect” throughout. Also, the IC50 was 9.4 µM in series [1], 15.9 µM in series [6], over 1000 µM in series [11] and 0.36 µM in series [3]. For the same compound, the Activity entry in series [16] is “Toxic”. Further, the inhibition result in series [2] was “Active”. Also, the solubility in series [10] stood at 17 µM (≈ 9.04 µg/mL).
